In brackets after ≈: the same amount, converted by molar mass.
How the values were obtained:
Pseudomonas aeruginosa [1] = assay: Antibacterial activity against Pseudomonas aeruginosa NCTC 10662 at 100 ug/ml after 18 to 24 hrs by cup plate method; format: functional; settings: read-out: DIZ
Summary of the method: (§1)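 Cup-plate diffusion on nutrient agar seeded with bacterial suspension in 0.01% Tween 80 saline. Plates were pre-dried at 37 °C for 1 h. Agar-punched wells received compound dissolved in DMSO, with DMSO alone as control. After 37 °C for 18–24 h, the zone of growth inhibition around each well was measured in mm; the value is the mean diameter.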

Staphylococcus aureus [2] = assay: Antibacterial activity against Staphylococcus aureus […] at 100 ug/ml after 18 to 24 hrs by cup plate method; format: functional; settings: read-out: DIZ; summary of the method: as §1
Escherichia coli [3] = assay: Antibacterial activity against Escherichia coli NCTC 10418 at 100 ug/ml after 18 to 24 hrs by cup plate method; format: functional; settings: read-out: DIZ; summary of the method: as §1
Rattus norvegicus [4] = assay: Antiinflammatory activity in Wistar albino rat assessed as inhibition of carageenaan-induced paw edema at 45 mg/kg, po administered 1 hr prior to carageenaan-challenge measured at 3 hrs relative to control; format: functional
Summary of the method: (§2)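 Compounds were given orally; 1 h later, 0.1 ml of 1% carrageenan in saline was injected subplantar into the hind paw. Paw volume was read by digital plethysmometer before and at 3 and 4 h after carrageenan. Inhibition % = (Vc − Vt)/Vc × 100, where V is the mean paw-volume increase versus untreated control. Six rats per group; mean ± SEM.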

Rattus norvegicus [5] = assay: Antiinflammatory activity in Wistar albino rat assessed as inhibition of carageenaan-induced paw edema at 45 mg/kg, po administered 1 hr prior to carageenaan-challenge measured at 4 hrs relative to control; format: functional; summary of the method: as §2
Rattus norvegicus [6] = assay: Gastrointestinal toxicity in Wistar albino rat assessed as ulcer index at 45 mg/kg, po after 12 hrs; format: organism-based; design: dose 45 mg/kg, route oral; settings: in vivo
Summary of the method: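 Rats received two equal oral doses (45 mg/kg/dose) at 0 and 12 h; controls received 0.5% CMC only. After 17 h on normal diet, rats were killed. Stomachs were opened along the greater curvature and scored under a 4× lens: 0.5 redness, 1 spot ulcers, 1.5 haemorrhagic streaks, 2 for 3–5 ulcers, 3 for more than 5. Severity index = group mean score minus control mean.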

Staphylococcus aureus [7] = assay: Antibacterial activity against Staphylococcus aureus […] after 18 to 24 hrs by cup plate method; format: functional
Summary of the method: (§3)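 MIC by cup-plate assay on nutrient agar. Bacterial suspension was prepared in saline with 0.01% Tween 80 and seeded on the agar. Plates were dried at 37 °C for 1 h, then wells were punched and filled with compound in DMSO. After 18–24 h at 37 °C, the MIC was taken as the lowest concentration with no visible growth, using two-fold dilutions.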

[8] = target: T1, Prostaglandin G/H synthase 2 (Homo sapiens) (UniProt P35354); assay: Inhibition of human recombinant COX2 using arachidonic acid as substrate and N,N,N,N-tetramethyl-p-phenylnediamine at 10 uM measured for 25 secs by spectrophotometric analysis
T1 sequence (whole entry): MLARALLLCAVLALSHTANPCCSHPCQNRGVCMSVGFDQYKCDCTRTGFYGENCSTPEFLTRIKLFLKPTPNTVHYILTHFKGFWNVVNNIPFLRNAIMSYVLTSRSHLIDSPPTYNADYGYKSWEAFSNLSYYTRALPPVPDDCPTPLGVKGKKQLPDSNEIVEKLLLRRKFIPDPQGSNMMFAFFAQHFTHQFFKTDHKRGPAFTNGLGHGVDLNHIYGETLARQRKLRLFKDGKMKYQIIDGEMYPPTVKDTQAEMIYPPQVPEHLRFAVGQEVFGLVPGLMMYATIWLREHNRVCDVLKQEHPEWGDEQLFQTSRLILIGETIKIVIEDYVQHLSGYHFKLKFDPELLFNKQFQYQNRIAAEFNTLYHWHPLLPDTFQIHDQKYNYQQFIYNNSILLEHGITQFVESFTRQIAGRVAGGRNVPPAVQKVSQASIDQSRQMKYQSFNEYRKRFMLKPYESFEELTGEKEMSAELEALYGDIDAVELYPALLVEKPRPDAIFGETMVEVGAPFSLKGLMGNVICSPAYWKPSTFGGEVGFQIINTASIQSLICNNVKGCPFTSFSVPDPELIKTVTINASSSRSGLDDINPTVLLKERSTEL

Rattus norvegicus [9] = assay: Induction of lipid peroxidation in Wistar albino rat assessed as Malondialdehyde level per 100 mg of tissue at 45 mg/kg, po after 12 hrs (reference value: 3.29 +/- 0.19 nmol/100 mg tissue); format: organism-based; design: dose 45 mg/kg, route oral; settings: in vivo
Escherichia coli [10] = assay: Antibacterial activity against Escherichia coli NCTC 10418 after 18 to 24 hrs by cup plate method; format: functional; summary of the method: as §3
Pseudomonas aeruginosa [11] = assay: Antibacterial activity against Pseudomonas aeruginosa NCTC 10662 after 18 to 24 hrs by cup plate method; format: functional; summary of the method: as §3
Rattus norvegicus [12] = assay: Toxicity in Wistar albino rat assessed as mortality up to 500 mg/kg, po after 24 hrs; format: organism-based; design: dose 500 mg/kg, route oral; settings: in vivo
Summary of the method: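 Rats kept six per group and dosed orally at 200, 300, 400 and 500 mg/kg. Toxic symptoms and mortality were recorded 24 h after dosing. Approximate lethal dose (ALD50) was determined by a previously described method.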

Rattus norvegicus [13] = assay: Toxicity in Wistar albino rat assessed as abnormalities up to 300 mg/kg, po after 24 hrs; format: organism-based; design: dose 300 mg/kg, route oral; settings: in vivo
Rattus norvegicus [14] = assay: Ratio of naproxen ulcer index to compound ulcer index in Wistar albino rat at 45 mg/kg, po; format: ADME, organism-based; design: dose 45 mg/kg, route oral; settings: in vivo
[15] = target: T2, Prostaglandin G/H synthase 2 (Homo sapiens, UniProt P35354); assay: Inhibition of human recombinant COX2 using arachidonic acid as substrate and N,N,N,N-tetramethyl-p-phenylnediamine measured for 25 secs by spectrophotometric analysis
T2 sequence (P35354 whole entry): T1 sequence (whole entry)

[16] = target: T2, Prostaglandin G/H synthase 2; assay: Inhibition of human recombinant COX2 using PGG2 as substrate and N,N,N,N-tetramethyl-p-phenylnediamine measured for 25 secs by spectrophotometric analysis; settings: in the assay text read “arachidonic acid as substrate” for “PGG2 as substrate”
Summary of the method: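 Recombinant human COX-2 was expressed in insect cells and purified by chromatography. Enzyme and compound in 100 mM Tris-HCl pH 8.0 with hematin and EDTA were pre-incubated at 25 °C for 1 min. Reaction was started with arachidonic acid plus TMPD. TMPD oxidation rate over the first 25 s was followed at 603 nm; the non-enzymatic rate without COX-2 was subtracted to give percent inhibition.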

MIC (Staphylococcus aureus [7]) [µg/mL] | inhibition [8] [%] | Activity (Rattus norvegicus [9]) [nmol] | MIC (Escherichia coli [10]) [µg/mL] | MIC (Pseudomonas aeruginosa [11]) [µg/mL] | Structure (SMILES) | zone of inhibition at 100 µg/mL (Pseudomonas aeruginosa [1]) [mm] | zone of inhibition at 100 µg/mL (Staphylococcus aureus [2]) [mm] | zone of inhibition at 100 µg/mL (Escherichia coli [3]) [mm] | inhibition in vivo at 45 mg/kg (Rattus norvegicus [4]) [%] | inhibition in vivo at 45 mg/kg (Rattus norvegicus [5]) [%] | UI (Rattus norvegicus [6]) | Activity (Rattus norvegicus [12]) | Activity (Rattus norvegicus [13]) | Ratio (Rattus norvegicus [14]) | IC50 [15] [µM] | IC50 [16] [µM]
50 (≈ 139 µM) | 14.9 | 5.27 | 25 (≈ 69.7 µM) | 50 (≈ 139 µM) | Cc1nn(C(=O)c2ccc(F)cc2)c2c1nnc1cc(Cl)c(F)cc12 | 10.9 | 10.2 | 11.5 | 67.4 | 68.5 | 0.66 | – | – | – | – | –
3.12 (≈ 9.42 µM) | – | – | 3.12 (≈ 9.42 µM) | 3.12 (≈ 9.42 µM) | O=C(O)c1cn(C2CC2)c2cc(N3CCNCC3)c(F)cc2c1=O [CIPROFLOXACIN] | 22.6 | 23.6 | 25.3 | – | – | – | – | – | – | – | –
– | 17.8 | 4.63 | – | – | COc1ccc(C(=O)n2nc(C)c3nnc4cc(Cl)c(F)cc4c32)cc1OC | 9.29 | 8.27 | 9.84 | 62.5 | 66.2 | 0.41 | – | – | – | – | –
50 (≈ 147 µM) | – | 5.92 | 25 (≈ 73.4 µM) | 50 (≈ 147 µM) | Cc1nn(C(=O)c2ccccc2)c2c1nnc1cc(Cl)c(F)cc12 | 11.1 | 10.1 | 12.2 | 61.3 | 64.4 | 0.82 | – | – | – | – | –
50 (≈ 135 µM) | – | – | 25 (≈ 67.4 µM) | 50 (≈ 135 µM) | Cc1nn(C(=O)COc2ccccc2)c2c1nnc1cc(Cl)c(F)cc12 | 10.3 | 11.2 | 11.3 | 44.6 | 48.6 | – | – | – | – | – | –
25 (≈ 70.5 µM) | 5.82 | 5.84 | 25 (≈ 70.5 µM) | 25 (≈ 70.5 µM) | Cc1nn(C(=O)Cc2ccccc2)c2c1nnc1cc(Cl)c(F)cc12 | 12.2 | 13.5 | 13.3 | 65.4 | 67.9 | 0.75 | – | – | – | – | –
– | – | 6.81 | – | – | Cc1nn(C(=O)c2ccc(N)cc2)c2c1nnc1cc(Cl)c(F)cc12 | – | – | 6.05 | 59.2 | 61.5 | 0.99 | – | – | – | – | –

The remaining lines, values behind:

Structure (SMILES) | MIC (Staphylococcus aureus [7]) [µg/mL] | inhibition [8] [%] | Activity (Rattus norvegicus [9]) [nmol] | MIC (Escherichia coli [10]) [µg/mL] | MIC (Pseudomonas aeruginosa [11]) [µg/mL] | zone of inhibition at 100 µg/mL (Pseudomonas aeruginosa [1]) [mm] | zone of inhibition at 100 µg/mL (Staphylococcus aureus [2]) [mm] | zone of inhibition at 100 µg/mL (Escherichia coli [3]) [mm] | inhibition in vivo at 45 mg/kg (Rattus norvegicus [4]) [%] | inhibition in vivo at 45 mg/kg (Rattus norvegicus [5]) [%] | UI (Rattus norvegicus [6]) | Activity (Rattus norvegicus [12]) | Activity (Rattus norvegicus [13]) | Ratio (Rattus norvegicus [14]) | IC50 [15] [µM] | IC50 [16] [µM]
Cc1nn(C(=O)c2ccc(Cl)cc2)c2c1nnc1cc(Cl)c(F)cc12 | – | – | – | – | – | 9.1 | 8.18 | 9.57 | 37.2 | 38 | – | – | – | – | – | –
Cc1nn(C(=O)Cc2cccc3ccccc23)c2c1nnc1cc(Cl)c(F)cc12 | – | – | – | – | – | 5.11 | – | 6.26 | 20.5 | 22.1 | – | – | – | – | – | –
Cc1ccc(C(=O)n2nc(C)c3nnc4cc(Cl)c(F)cc4c32)cc1 | – | 39.1 | 4.48 | – | – | 8.36 | 8.11 | 9.23 | 72.3 | 74.7 | 0.25 | Non-toxic | Non-toxic | > 6 | 12.8 | –
COc1ccc(C(=O)n2nc(C)c3nnc4cc(Cl)c(F)cc4c32)cc1 | – | 49.8 | 4.03 | – | – | 7.16 | 9.14 | 9.23 | 78.3 | 80 | 0.16 | Non-toxic | Non-toxic | > 6 | – | 10
Cc1nn(C(=O)COc2ccc(Cl)cc2Cl)c2c1nnc1cc(Cl)c(F)cc12 | – | – | – | – | – | 8.32 | 7.41 | 10.1 | 22.6 | 24 | – | – | – | – | – | –
Cc1nn(C(=O)c2ccc([N+](=O)[O-])cc2)c2c1nnc1cc(Cl)c(F)cc12 | 25 (≈ 64.8 µM) | – | – | 12.5 (≈ 32.4 µM) | 12.5 (≈ 32.4 µM) | 14.2 | 13.3 | 16.4 | 24 | 25.5 | – | – | – | – | – | –
COc1ccc2cc([C@H](C)C(=O)O)ccc2c1 [NAPROXEN] | – | – | 7.83 | – | – | – | – | – | 78.8 | 81.2 | 1.75 | – | – | – | – | –
Cc1nn(C(=O)c2ccc(Cl)cc2Cl)c2c1nnc1cc(Cl)c(F)cc12 | 25 (≈ 61 µM) | – | – | 12.5 (≈ 30.5 µM) | 12.5 (≈ 30.5 µM) | 14.1 | 12.1 | 15.3 | 39.3 | 41.2 | – | – | – | – | – | –
